Measured values from ChEMBL document CHEMBL4130484, “Identification and optimization of novel 6-acylamino-2-aminoquinolines as potent Hsp90 C-terminal inhibitors” (Eur J Med Chem, 2017).
In brackets after ≈: the same amount, converted by molar mass. Activity calls are given as the source filed them. The rule behind the calls is not given here.

Experiments:
[1] = tested on: MCF7; assay: Induction of heat shock response in human MCF7 cells assessed as effect on HSP70 protein expression at 1 to 10 uM incubated for 24 hrs by Western blot method; type: cell-based; conditions: mcf7, 24 h
How it was run: (§1)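 MCF7 cells incubated 24 h with various concentrations, then client protein levels read by Western blot. β-Actin served as loading control. AT13387 (1.0 µM), an N-terminal Hsp90 inhibitor, was the positive control.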

[2] = tested on: MCF7; assay: Induction of apoptosis in human MCF7 cells assessed as necrotic cells level at 10 uM incubated for 24 hrs by Annexin V-FITC and propidium iodide staining based flow cytometry (reference value: 0.51%); type: functional
[3] = Distribution coefficient, log D of the compound at pH 7.4; type: physicochemical; conditions: octanol/water
How it was run: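 Log D at pH 7.4 measured on a PULSE platform.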

[4] = tested on: MCF7; assay: Induction of apoptosis in human MCF7 cells assessed as late apoptotic cells level at 2.5 uM incubated for 24 hrs by Annexin V-FITC and propidium iodide staining based flow cytometry (reference value: 4.19%); type: functional
[5] = Permeability coefficient of the compound at pH 7.4 by double-sink PAMPA; type: ADME; conditions: read-out: permeability
How it was run: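 Double-sink PAMPA at pH 7.4 on a PAMPA Explorer instrument; Pe reported as mean ± SD, n = 3.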

[6] = molecular target: T1, Heat shock protein HSP90 (Homo sapiens) (UniProt P07900+P08238); assay: Inhibition of HSP90 C-terminal in human MCF7 cells assessed as reduction in Akt protein expression incubated for 24 hrs by Western blot method; type: cell-based; how it was run: as §1
[7] = tested on: MCF7; assay: Induction of apoptosis in human MCF7 cells assessed as late apoptotic cells level at 10 uM incubated for 24 hrs by Annexin V-FITC and propidium iodide staining based flow cytometry (reference value: 4.19%); type: functional
[8] = tested on: Mus musculus; assay: Toxicity in BALB/c mouse implanted with mouse 4T1 cells assessed as induction of body weight loss at 30 mg/kg/day, ip for 2 weeks measured every 2 days; type: organism-based; conditions: in vivo
How it was run: (§2)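 4T1 tumor-bearing BALB/c mice were given vehicle, 10 or 30 mg/kg ip daily for 2 weeks from mean tumor volume 50 mm³. Body weight was monitored during treatment.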

[9] = tested on: SK-BR-3; assay: Antiproliferative activity against human SKBR3 cells incubated for 72 hrs by MTT assay; type: functional, cell-based; conditions: SK-BR-3, 72 h
How it was run: (§3)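 MTT antiproliferation assay in MCF7 and SKBr3 breast cancer cells; IC50 determined.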

[10] = Intrinsic aqueous solubility of the compound; type: physicochemical
How it was run: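 Intrinsic aqueous solubility determined on a Gemini Profiler instrument.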

[11] = tested on: MCF7; assay: Induction of apoptosis in human MCF7 cells assessed as early apoptotic cells level at 2.5 uM incubated for 24 hrs by Annexin V-FITC and propidium iodide staining based flow cytometry (reference value: 1.93%); type: functional
[12] = tested on: Mus musculus; assay: Toxicity in BALB/c mouse implanted with mouse 4T1 cells assessed as induction of body weight loss at 10 mg/kg/day, ip for 2 weeks measured every 2 days; type: organism-based; conditions: in vivo; how it was run: as §2
[13] = tested on: MCF7; assay: Induction of apoptosis in human MCF7 cells assessed as necrotic cells level at 2.5 uM incubated for 24 hrs by Annexin V-FITC and propidium iodide staining based flow cytometry (reference value: 0.51%); type: functional
[14] = molecular target: T1, Heat shock protein HSP90 (Homo sapiens); assay: Inhibition of HSP90 C-terminal in human MCF7 cells assessed as reduction in CDK6 protein expression incubated for 24 hrs by Western blot method; type: cell-based; how it was run: as §1
[15] = tested on: 4T1; assay: Antitumor activity against mouse 4T1 cells implanted in BALB/c mouse assessed as inhibition of lung metastasis at 30 mg/kg/day, ip for 2 weeks measured every 2 days by H and E staining; type: functional, organism-based
How it was run: (§4)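 4T1 tumor-bearing BALB/c mice were dosed ip daily for 2 weeks with vehicle, 10 or 30 mg/kg, starting at mean tumor volume 50 mm³. Lung tissue was then examined for metastasis.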

[16] = tested on: 4T1; assay: Antitumor activity against mouse 4T1 cells implanted in BALB/c mouse assessed as inhibition of tumor growth at 30 mg/kg/day, ip for 2 weeks measured every 2 days; type: functional; conditions: 4T1, ip, read-out: TGI
How it was run: (§5)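 BALB/c mice bearing 4T1 breast tumors were dosed ip daily for 2 weeks with vehicle, 10 or 30 mg/kg, starting once mean tumor volume reached 50 mm³. Tumor diameters were measured every two days; TGI derived.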

[17] = tested on: MCF7; assay: Induction of heat shock response in human MCF7 cells assessed as effect on HSP90 protein expression at 1 to 10 uM incubated for 24 hrs by Western blot method; type: cell-based; conditions: mcf7, 24 h; how it was run: as §1
[18] = tested on: MCF7; assay: Induction of apoptosis in human MCF7 cells assessed as viable cells level at 2.5 uM incubated for 24 hrs by Annexin V-FITC and propidium iodide staining based flow cytometry (reference value: 93.37%); type: functional
[19] = tested on: MCF7; assay: Inhibition of cell migration in human MCF7 cells incubated for 24 hrs by wound healing assay; type: functional, cell-based
How it was run: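 Wound healing in MCF7 cells: the monolayer was scratched with a 200 µL sterile pipette tip, treated 24 h at various concentrations, then imaged.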

[20] = tested on: MCF7; assay: Induction of apoptosis in human MCF7 cells assessed as early apoptotic cells level at 5 uM incubated for 24 hrs by Annexin V-FITC and propidium iodide staining based flow cytometry (reference value: 1.93%); type: functional
[21] = tested on: MCF7; assay: Induction of apoptosis in human MCF7 cells assessed as viable cells level at 5 uM incubated for 24 hrs by Annexin V-FITC and propidium iodide staining based flow cytometry (reference value: 93.37%); type: functional
[22] = tested on: 4T1; assay: Antitumor activity against mouse 4T1 cells implanted in BALB/c mouse assessed as inhibition of lung metastasis at 10 mg/kg/day, ip for 2 weeks measured every 2 days by H and E staining; type: functional, organism-based; how it was run: as §4
[23] = tested on: MCF7; assay: Induction of apoptosis in human MCF7 cells assessed as viable cells level at 10 uM incubated for 24 hrs by Annexin V-FITC and propidium iodide staining based flow cytometry (reference value: 93.37%); type: functional
[24] = tested on: MCF7; assay: Induction of apoptosis in human MCF7 cells assessed as early apoptotic cells level at 10 uM incubated for 24 hrs by Annexin V-FITC and propidium iodide staining based flow cytometry (reference value: 1.93%); type: functional
[25] = tested on: MCF7; assay: Antiproliferative activity against human MCF7 cells incubated for 72 hrs by MTT assay; type: functional, cell-based; conditions: MCF7, 72 h; how it was run: as §3
[26] = tested on: MCF7; assay: Induction of apoptosis in human MCF7 cells assessed as necrotic cells level at 5 uM incubated for 24 hrs by Annexin V-FITC and propidium iodide staining based flow cytometry (reference value: 0.51%); type: functional
[27] = molecular target: T1, Heat shock protein HSP90 (Homo sapiens); assay: Inhibition of HSP90 C-terminal in human MCF7 cells assessed as reduction in ERK protein expression incubated for 24 hrs by Western blot method; type: cell-based; how it was run: as §1
[28] = tested on: 4T1; assay: Antitumor activity against mouse 4T1 cells implanted in BALB/c mouse assessed as inhibition of tumor growth at 10 mg/kg/day, ip for 2 weeks measured every 2 days; type: functional; conditions: 4T1, ip, read-out: TGI; how it was run: as §5
[29] = tested on: MCF7; assay: Induction of apoptosis in human MCF7 cells assessed as late apoptotic cells level at 5 uM incubated for 24 hrs by Annexin V-FITC and propidium iodide staining based flow cytometry (reference value: 4.19%); type: functional

logD [3]: 2.72
Papp [5]: 473 nm/s
inhibition [6]: Dose-dependent effect
IC50 [9]: 1.8 µM
solubility [10]: 0.0708 mg/mL (≈ 155 µM)
inhibition [14]: Dose-dependent effect
IC50 [25]: 1.19 µM
inhibition [27]: Dose-dependent effect
Structure (SMILES): Cc1cc(NCCN2CCCCC2)nc2ccc(NC(=O)c3ccc(Cl)c(Cl)c3)cc12
Activity [1]: Non-Toxic
Activity [2]: 5.5%
Activity [4]: 4.33%
Activity [7]: 31.59%
Activity [8]: Non-Toxic
Activity [11]: 1.57%
Activity [12]: Non-Toxic
Activity [13]: 0.8%
inhibition [15]: Active
inhibition in vivo at 30 mg/kg/day [16]: 47%
Activity [17]: Non-Toxic
Activity [18]: 93.3%
inhibition [19]: Dose-dependent effect
Activity [20]: 5.21%
Activity [21]: 78.86%
inhibition [22]: Active
Activity [23]: 42.69%
Activity [24]: 20.22%
Activity [26]: 3.13%
inhibition in vivo at 10 mg/kg/day [28]: 26%
Activity [29]: 12.8%
